Rows were chosen to be rich in hits. Some 1.9% of all compounds tested hit in one or more screens of this group.
PP5 inh: PP5 (human) phosphatase inhibition. purified PP5c, OMFP substrate fluorescence. hit rate 0.18% among 320,000. inhibition, % at 6.7 µM;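 active = inhibition above the campaign's mean inhibition across all tested compounds plus 3 SD, cut at about 9.5% in these data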
Target sequence (P53041 whole entry, looked up): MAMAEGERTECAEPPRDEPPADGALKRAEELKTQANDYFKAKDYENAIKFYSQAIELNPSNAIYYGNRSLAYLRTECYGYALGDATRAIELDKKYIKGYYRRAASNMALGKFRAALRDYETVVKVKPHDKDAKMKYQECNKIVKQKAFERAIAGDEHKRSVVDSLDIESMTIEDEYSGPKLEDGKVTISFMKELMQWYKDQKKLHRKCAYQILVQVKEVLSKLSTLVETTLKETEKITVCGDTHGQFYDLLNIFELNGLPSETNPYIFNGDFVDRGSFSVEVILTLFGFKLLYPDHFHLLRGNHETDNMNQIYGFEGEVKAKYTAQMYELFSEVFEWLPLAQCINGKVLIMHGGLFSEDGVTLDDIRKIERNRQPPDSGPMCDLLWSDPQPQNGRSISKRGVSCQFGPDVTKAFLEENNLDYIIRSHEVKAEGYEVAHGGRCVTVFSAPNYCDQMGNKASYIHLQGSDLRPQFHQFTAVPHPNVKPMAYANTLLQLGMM
LMPTP inh: LMPTP (human) inhibition; recombinant LMPTP-A, OMFP fluorogenic substrate, fluorescence intensity; inhibition, % at 20 µM; hit rate 0.22% among 360,000; P24666;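 active = compounds that cut the enzyme signal by at least half of the control window in the single-dose screen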
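Test system: LMPTP-A phosphatase enzyme. Amount: LMPTP-A at 0.625 nM final in the reaction. Reagent: OMFP substrate, 400 µM final. Times: 50 min at room temperature. Signal: endpoint fluorescence intensity from OMFP dephosphorylation. Read-out basis: % inhibition. Benchmarks: no-enzyme and uninhibited controls.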
Scp-1 inhibitor: inhibitors of human Scp-1 phosphatase; Q9GZU7; Recombinant Scp1, phosphopeptide, malachite green phosphate absorbance; inhibition, % at 20 µM; hit rate 0.88% among 340,000; AID 493091;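 active = inhibition above about 50% at 20 µM, limit read from the data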
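Test system: SCP-1 catalytic domain; Buffer or medium: Acidic Tris acetate buffer with magnesium and detergent; Also added: Phosphorylated 17-residue peptide substrate; Compound: single 20 µM dose, 1% DMSO; Schedule: enzyme reaction 45 min at room temperature, colour 5 min, stabilisation 30 min; Signal: Phosphate-binding colour reagent, absorbance read at 630 nm.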
STEP inh: blocks human striatal-enriched tyrosine phosphatase | P54829 | recombinant STEP, OMFP fluorogenic substrate, fluorescence | inhibition, % at 20 µM | hit rate 0.25% among 360,000 | AID 588621;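 active = inhibition at 20 µM, scaled per plate between control wells, above about 37%, limit read from the data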
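Also added – OMFP at 25 µM · Test system – STEP tyrosine phosphatase · Technique – FITC-channel fluorescence of OMFP product · Schedule – 20 min at room temperature, dark · Evaluation – control-normalized % inhibition with plate pattern correction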
PP1 counter: PP1-alpha (human) inhibition in PP5 counter-screen; purified PP1alpha, OMFP fluorescence; hit rate 0.9% among 320,000; inhibition, % at 6.7 µM; P62136;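 active = inhibition above the mean inhibition of all tested compounds plus 3 SD, computed separately for each screening campaign, cut at about 15% in these data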
A number is an active result.

COc1ccccc1CN(C(=O)CCl)C(C(=O)NC1CCCCC1)c1ccncc1 (stereo not drawn) was read as PP5 inh inactive, LMPTP inh inactive, Scp-1 inhibitor inactive, STEP inh inactive and PP1 counter 17.0.
Cn1c(SCC(=O)N/N=C/C=C/c2ccccc2[N+](=O)[O-])nc2ccccc21 was read as PP5 inh inactive, LMPTP inh inactive, Scp-1 inhibitor inactive, STEP inh inactive and PP1 counter inactive.
For O=C(Cc1ccccc1)Nc1ccc(N2CCOCC2)cc1 the results were PP5 inh inactive, LMPTP inh inactive, Scp-1 inhibitor inactive, STEP inh inactive and PP1 counter inactive.
`Cc1ccc(S(=O)(=O)N2CCC(c3nc4c(nnn4Cc4ccccc4)c(=O)[nH]3)CC2)cc1` gave PP5 inh inactive, LMPTP inh inactive, Scp-1 inhibitor inactive, STEP inh inactive and PP1 counter 16.
Screening N=C1S/C(=C\c2ccccc2)C(=O)N1c1ccc(F)cc1 returned PP5 inh inactive, LMPTP inh inactive, Scp-1 inhibitor inactive, STEP inh inactive and PP1 counter inactive.
Screening O=C(O)CN(c1ccc2c(c1)OCCO2)S(=O)(=O)c1ccccc1 returned PP5 inh inactive, LMPTP inh inactive, Scp-1 inhibitor inactive, STEP inh inactive and PP1 counter inactive.
O=C(Nc1ccc(-c2nc3ccc(NC(=O)c4cccs4)cc3[nH]2)cc1)c1cccs1 was read as PP5 inh inactive, LMPTP inh inactive, Scp-1 inhibitor inactive, STEP inh 41.6 and PP1 counter inactive.
O=C(N/N=C/c1ccc(-c2ccc(Cl)c(C(=O)O)c2)o1)c1cc2c(ccc3ccccc32)o1 was read as PP5 inh inactive, LMPTP inh inactive, Scp-1 inhibitor 88.8, STEP inh inactive and PP1 counter inactive.
Screening CC(=O)CSc1nc2c(c(=O)[nH]c(=O)n2C)n1Cc1cccc(Br)c1 returned PP5 inh inactive, LMPTP inh inactive, Scp-1 inhibitor inactive, STEP inh inactive and PP1 counter inactive.
NC(N)=N/N=C/c1ccccc1 was read as PP5 inh inactive, LMPTP inh inactive, Scp-1 inhibitor inactive, STEP inh inactive and PP1 counter inactive.
Screening COc1ccc(CN(C)C(=O)c2ccc(NC(=O)CC3SC(N4CCCC4)=NC3=O)cc2)c(OC)c1OC (stereo not drawn) returned PP5 inh inactive, LMPTP inh inactive, Scp-1 inhibitor inactive, STEP inh inactive and PP1 counter inactive.
Screening Cc1cc(C)c2c(N)c(C(=O)Nc3ccccc3Cl)sc2n1 returned PP5 inh inactive, LMPTP inh inactive, Scp-1 inhibitor inactive, STEP inh inactive and PP1 counter 17.
For O=C(NN1C(=O)/C(=C\c2ccc(O)c([N+](=O)[O-])c2)SC1=S)c1ccccc1Cl the results were PP5 inh inactive, LMPTP inh inactive, Scp-1 inhibitor inactive, STEP inh inactive and PP1 counter 16.
Cc1ccc2nc(N(CCCN(C)C)C(=O)c3cc(-c4cccs4)nc4ccccc34)sc2c1 was read as PP5 inh inactive, LMPTP inh inactive, Scp-1 inhibitor inactive, STEP inh inactive and PP1 counter 16.8.
Cc1cc(-c2csc(N)n2)c(C)n1CCC(C)C was read as PP5 inh inactive, LMPTP inh inactive, Scp-1 inhibitor inactive, STEP inh inactive and PP1 counter 16.1.
For O=c1cc(O)c2c(=O)n(-c3ccccc3)c3c(c2o1)CCCCCC3 the results were PP5 inh inactive, LMPTP inh inactive, Scp-1 inhibitor inactive, STEP inh inactive and PP1 counter 16.8.
For COc1ccc(C(=O)CCC(=O)N2CCN(c3ccc([N+](=O)[O-])cc3)CC2)cc1 the results were PP5 inh inactive, LMPTP inh inactive, Scp-1 inhibitor inactive, STEP inh inactive and PP1 counter 15.7.
For COc1ccccc1NS(=O)(=O)c1cc(NC(=O)C(C)(C)C)ccc1N1CCOCC1 the results were PP5 inh inactive, LMPTP inh inactive, Scp-1 inhibitor inactive, STEP inh inactive and PP1 counter inactive.
O=C(N/N=C/c1ccc2c(c1)OCO2)c1ccc2c(c1)OCCO2 was read as PP5 inh inactive, LMPTP inh inactive, Scp-1 inhibitor inactive, STEP inh inactive and PP1 counter inactive.
For Cc1cnccc1CN(C)Cc1cn(C)nc1-c1ccc(Oc2ccccc2)cc1 the results were PP5 inh inactive, LMPTP inh inactive, Scp-1 inhibitor inactive, STEP inh inactive and PP1 counter inactive.

Screening results: PubChem, several laboratories
